Laboratory results published in ChEMBL document CHEMBL1142866, “Synthesis and preliminary evaluation of 18F- or 11C-labeled bicyclic nucleoside analogues as potential probes for imaging varicella-zoster virus thymidine kinase gene expression using positron emission tomography” (J Med Chem, 2007).
The source made the active and inactive calls. The rule behind the calls is not given here.

Assays:
Heart [1] = test: Biodistribution in heart of NMRI mouse after 2 mins; type: ADME, organism-based; conditions: in vivo
Outline: (§1)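 Male NMRI mice (30-40 g) under ketamine/xylazine i.p. anesthesia received 0.1 mL of HPLC-purified 18F tracer (0.1 mCi/mL) or 11C tracer (1 mCi/mL) in water for injection via tail vein. Killed by decapitation at 2 or 60 min (n = 3 per time). Blood, organs and carcass weighed and gamma-counted. %ID = organ cpm/total cpm recovered. Blood mass taken as 7% of body mass. Mean ± SD.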

Blood [2] = test: Biodistribution in blood of NMRI mouse after 2 mins; type: ADME, organism-based; conditions: in vivo; outline: as §1
Heart [3] = test: Biodistribution in heart of NMRI mouse assessed as standard uptake value after 60 mins; type: ADME, organism-based; conditions: in vivo, 1 h
Liver [4] = test: Biodistribution in liver of NMRI mouse after 2 mins; type: ADME, organism-based; conditions: in vivo; outline: as §1
Lung [5] = test: Biodistribution in lung of NMRI mouse after 2 mins; type: ADME, organism-based; conditions: in vivo; outline: as §1
Intestine [6] = test: Biodistribution in intestine of NMRI mouse after 60 mins; type: ADME, organism-based; conditions: in vivo, 1 h; outline: as §1
[7] = Partition coefficient, log P at pH 7.4; type: physicochemical; conditions: octanol/water
Outline: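 HPLC-purified radiotracer partitioned between 1-octanol and 0.025 M phosphate buffer pH 7.4. Vortexed 2 min at room temperature, centrifuged 5 min, aliquots of both phases gamma-counted. P = octanol cpm/buffer cpm after density and mass correction; n = 6.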

[8] = Biodistribution in carcass of NMRI mouse after 60 mins; type: ADME, organism-based; conditions: in vivo, 1 h; outline: as §1
Heart [9] = test: Biodistribution in heart of NMRI mouse assessed as standard uptake value after 2 mins; type: ADME, organism-based; conditions: in vivo
Kidney [10] = test: Biodistribution in kidney of NMRI mouse assessed as standard uptake value after 2 mins; type: ADME, organism-based; conditions: in vivo
Liver [11] = test: Biodistribution in liver of NMRI mouse assessed as standard uptake value after 60 mins; type: ADME, organism-based; conditions: in vivo, 1 h
[12] = Biodistribution in spleen/pancreas of NMRI mouse assessed as standard uptake value after 2 mins; type: ADME, organism-based; conditions: in vivo
[13] = Biodistribution in spleen/pancreas of NMRI mouse after 60 mins; type: ADME, organism-based; conditions: in vivo, 1 h; outline: as §1
[14] = Drug uptake in human 293T cells transduced with VZV-tk gene after 3 hrs; type: ADME, cell-based; conditions: hek-293t
Outline: (§2)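 Lentivirally transduced 293T cells (VZV-tk or LacZ control) plated in triplicate at 200 000 cells/well. After 24 h, 0.25 mL fresh medium with 5 µCi of the 18F tracer (3 h) or 30 µCi of the 11C tracer (1 h) added; 37 °C, 5% CO2. Cells washed thrice with ice-cold PBS, lysed, gamma-counted. Uptake given as % total radioactivity per mg protein (Bio-Rad assay); n = 3, unpaired two-sided t-test.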

[15] = Ratio of drug uptake in LV-VZVTK-1-P transduced cells to LV-LacZ-I-P transduced 293T cells after 3 hrs; type: ADME, cell-based; conditions: human
Outline: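 Lentivirally transduced human embryonic kidney 293T cells (VZV-tk vs LacZ control), plated in triplicate at 200 000 cells/well. After 24 h, fresh medium with HPLC-purified [18F] tracer (5 µCi/well), 3 h at 37 °C, 5% CO2. Cells washed three times with ice-cold PBS and lysed. Lysate counted in a gamma counter. Uptake given as % total radioactivity per mg protein (Bio-Rad assay). Ratio is VZV-tk/LacZ; n=3, unpaired Student t-test.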

Liver [16] = test: Biodistribution in liver of NMRI mouse assessed as standard uptake value after 2 mins; type: ADME, organism-based; conditions: in vivo
Lung [17] = test: Biodistribution in lung of NMRI mouse after 60 mins; type: ADME, organism-based; conditions: in vivo, 1 h; outline: as §1
Brain [18] = test: Biodistribution in brain of NMRI mouse after 60 mins; type: ADME, organism-based; conditions: in vivo, 1 h; outline: as §1
[19] = Drug uptake in human 293T cells transduced with LacZ gene after 3 hrs; type: ADME, cell-based; conditions: hek-293t; outline: as §2
[20] = Biodistribution in urine of NMRI mouse after 2 mins; type: ADME, organism-based; conditions: in vivo; outline: as §1
Lung [21] = test: Biodistribution in lung of NMRI mouse assessed as standard uptake value after 60 mins; type: ADME, organism-based; conditions: in vivo, 1 h
Blood [22] = test: Biodistribution in blood of NMRI mouse after 60 mins; type: ADME, organism-based; conditions: in vivo, 1 h; outline: as §1
[23] = Biodistribution in carcass of NMRI mouse after 2 mins; type: ADME, organism-based; conditions: in vivo; outline: as §1
Liver [24] = test: Biodistribution in liver of NMRI mouse after 60 mins; type: ADME, organism-based; conditions: in vivo, 1 h; outline: as §1
[25] = Biodistribution in spleen/pancreas of NMRI mouse assessed as standard uptake value after 60 mins; type: ADME, organism-based; conditions: in vivo, 1 h
Heart [26] = test: Biodistribution in heart of NMRI mouse after 60 mins; type: ADME, organism-based; conditions: in vivo, 1 h; outline: as §1
Lung [27] = test: Biodistribution in lung of NMRI mouse assessed as standard uptake value after 2 mins; type: ADME, organism-based; conditions: in vivo
Kidney [28] = test: Biodistribution in kidney of NMRI mouse assessed as standard uptake value after 60 mins; type: ADME, organism-based; conditions: in vivo, 1 h
Blood [29] = test: Biodistribution in blood of NMRI mouse assessed as standard uptake value after 60 mins; type: ADME, organism-based; conditions: in vivo, 1 h
[30] = Biodistribution in spleen/pancreas of NMRI mouse after 2 mins; type: ADME, organism-based; conditions: in vivo; outline: as §1
Kidney [31] = test: Biodistribution in kidney of NMRI mouse after 60 mins; type: ADME, organism-based; conditions: in vivo, 1 h; outline: as §1
Kidney [32] = test: Biodistribution in kidney of NMRI mouse after 2 mins; type: ADME, organism-based; conditions: in vivo; outline: as §1
Brain [33] = test: Biodistribution in brain of NMRI mouse after 2 mins; type: ADME, organism-based; conditions: in vivo; outline: as §1
Intestine [34] = test: Biodistribution in intestine of NMRI mouse after 2 mins; type: ADME, organism-based; conditions: in vivo; outline: as §1
Brain [35] = test: Biodistribution in brain of NMRI mouse assessed as standard uptake value after 2 mins; type: ADME, organism-based; conditions: in vivo
Blood [36] = test: Biodistribution in blood of NMRI mouse assessed as standard uptake value after 2 mins; type: ADME, organism-based; conditions: in vivo
[37] = Biodistribution in urine of NMRI mouse after 60 mins; type: ADME, organism-based; conditions: in vivo, 1 h; outline: as §1
Brain [38] = test: Biodistribution in brain of NMRI mouse assessed as standard uptake value after 60 mins; type: ADME, organism-based; conditions: in vivo, 1 h
[39] = Inhibition of recombinant VZV TK assessed as [CH3-H3]dThd phosphorylation; design: species or system Human alphaherpesvirus 3
Outline: (§3)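 Purified recombinant VZV TK (7.75 ng), HSV-1 TK (226 ng) or cytosolic TK-1 (455 ng). Buffer: 50 mM Tris-HCl pH 8.0, 2.5 mM MgCl2, 10 mM DTT, 2.5 mM ATP, 1.0 mg/mL BSA, 10 mM NaF, 1 µM [CH3-3H]dThd final. Incubated 30 min at 37 °C (linear range) with graded compound concentrations. Product caught on DE-81 disks, washed, scintillation-counted. IC50 is 50% inhibition of dThd phosphorylation.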

OST [40] = test: Cytostatic activity against OST TK-/HSV1 TK+ cells at 1.8 uM; type: functional, cell-based; conditions: Homo sapiens, tested as the 18F-labelled form
Outline: (§4)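 OST TK- control cells and OST TK- cells expressing HSV-1 TK or VZV TK were cultured 5 days with graded compound concentrations. Cells were then trypsinized and counted on a Coulter counter. CC50 is the concentration in µM that reduces cell number by 50%.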

OST [41] = test: Cytotoxicity against OST cells expressing HSV1 TK; type: cell-based; conditions: human; outline: as §4
Thymidine kinase = biological target: T1, Thymidine kinase (Human alphaherpesvirus 1, UniProt Q9QNF7); test: Inhibition of recombinant HSV-1 TK assessed as [CH3-H3]dThd phosphorylation; outline: as §3
T1 sequence (Q9QNF7 whole entry): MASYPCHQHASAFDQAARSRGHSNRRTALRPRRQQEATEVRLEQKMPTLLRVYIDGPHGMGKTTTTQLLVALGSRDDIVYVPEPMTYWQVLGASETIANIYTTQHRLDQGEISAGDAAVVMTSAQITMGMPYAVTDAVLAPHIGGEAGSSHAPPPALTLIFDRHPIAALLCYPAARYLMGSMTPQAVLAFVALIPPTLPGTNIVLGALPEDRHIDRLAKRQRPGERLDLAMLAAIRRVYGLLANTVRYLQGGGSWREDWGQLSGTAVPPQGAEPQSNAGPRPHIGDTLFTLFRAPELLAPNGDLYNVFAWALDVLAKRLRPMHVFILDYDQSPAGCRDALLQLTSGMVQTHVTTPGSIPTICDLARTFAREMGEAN

[42] = biological target: T2, Thymidine kinase, cytosolic (Homo sapiens, UniProt P04183); test: Inhibition of recombinant cytosolic TK-1 assessed as [CH3-H3]dThd phosphorylation; outline: as §3
T2 sequence (P04183 whole entry): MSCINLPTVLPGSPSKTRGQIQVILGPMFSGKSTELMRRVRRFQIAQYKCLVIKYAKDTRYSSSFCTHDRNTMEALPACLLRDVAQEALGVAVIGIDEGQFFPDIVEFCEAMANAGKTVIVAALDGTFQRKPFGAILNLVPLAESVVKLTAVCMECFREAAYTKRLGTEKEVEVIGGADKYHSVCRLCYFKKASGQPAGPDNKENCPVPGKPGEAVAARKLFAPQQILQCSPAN

OST [43] = test: Cytotoxicity against OST cells expressing VZV TK; type: cell-based; conditions: human; outline: as §4
OST [44] = test: Cytostatic activity against OST TK-/HSV1 TK+ cells at 0.038 uM; type: functional, cell-based; conditions: Homo sapiens; outline: as §4

O=c1nc2oc(-c3cccc(OCC[18F])c3)cc2cn1[C@H]1C[C@H](O)[C@@H](CO)O1
Drug uptake (Heart [1]): 0.3 %ID | Drug uptake (Blood [2]): 6.2 %ID | Drug uptake (Heart [3]): 0 | Drug uptake (Liver [4]): 24.4 %ID | Drug uptake (Lung [5]): 0.9 %ID | Drug uptake (Intestine [6]): 60.5 %ID | logD [7]: 1.24 | Drug uptake [8]: 3.8 %ID | Drug uptake (Heart [9]): 0.6 | Drug uptake (Kidney [10]): 9 | Drug uptake (Liver [11]): 0.7 | Drug uptake [12]: 1.4 | Drug uptake [13]: 0.1 %ID | Drug uptake [14]: 2.29% | uptake ratio at 3 h [15]: 4.5 | Drug uptake (Liver [16]): 3.9 | Drug uptake (Lung [17]): 0.1 %ID | Drug uptake (Brain [18]): 0 %ID | Drug uptake [19]: 0.6% | Drug uptake [20]: 5.7 %ID | Drug uptake (Lung [21]): 0 | Drug uptake (Blood [22]): 0.4 %ID | Drug uptake [23]: 27.2 %ID | Drug uptake (Liver [24]): 4.4 %ID | Drug uptake [25]: 0.1 | Drug uptake (Heart [26]): 0 %ID | Drug uptake (Lung [27]): 1.1 | Drug uptake (Kidney [28]): 0.7 | Drug uptake (Blood [29]): 0.1 | Drug uptake [30]: 1.3 %ID | Drug uptake (Kidney [31]): 1.2 %ID | Drug uptake (Kidney [32]): 15.5 %ID | Drug uptake (Brain [33]): 0 %ID | Drug uptake (Intestine [34]): 20.7 %ID | Drug uptake (Brain [35]): 0.1 | Drug uptake (Blood [36]): 0.9 | Drug uptake [37]: 29.5 %ID | Drug uptake (Brain [38]): 0

Nc1nc(=O)c2ncn(CCC(CO)CF)c2[nH]1 (stereo not given)
IC50 [39]: > 50 µM | Activity (OST [40]): Active

COc1cccc(-c2cc3cn([C@H]4C[C@H](O)[C@@H](CO)O4)c(=O)nc3o2)c1
Activity (OST [41]): Not Active | IC50 [39]: 4.8 µM | IC50 (Thymidine kinase): > 500 µM | IC50 [42]: > 500 µM | Activity (OST [43]): Not Active

Nc1nc(O)c2ncn(CCC(CO)CO)c2n1 [PENCICLOVIR]
IC50 [39]: > 50 µM | Activity (OST [44]): Active

O=c1nc2oc(-c3ccccc3F)cc2cn1C1C[C@H](O)[C@@H](CO)O1 (stereo not given in full)
IC50 [39]: 0.28 µM | IC50 (Thymidine kinase): > 500 µM | IC50 [42]: > 500 µM
